Experimental findings from ChEMBL document CHEMBL1124330, “2-O-alkyltyrosine derivatives of 1-deamino-arginine-vasopressin: highly specific and potent antidiuretic agonists” (J Med Chem, 1989) are described below.

Where a SMILES comes first, the peptide text is derived from it.

Experiment [1] is filed under the species Rattus norvegicus. Briefly: In vitro anti-oxytocic activity on isolated estrogen treated rat uteri with 0.5 mM Mg+2. The format is functional. As to conditions: read-out: pA2 (converted). In a few lines:
(§1)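 Uteri isolated from estrogen-treated female rats, suspended in medium containing either no Mg2+ or 0.5 mM Mg2+. Agonism estimated by the Holton method. Antagonistic pA2 values determined as described by Schild.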

For experiment [2], the species on record is Rattus norvegicus. Briefly: Anti vasopressor activity was determined. As to conditions: read-out: pA2 (converted). The format is functional, organism-based. In a few lines:
(§2)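 Vasopressor assay in urethane-anesthetized, phenoxybenzamine-treated rats, given by intravenous injection. Effective dose in nmol/kg is the antagonist dose that cuts the response to 2x units of agonist down to the response to 1x unit given before antagonist. USP posterior pituitary reference standard.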

For experiment [3], the species on record is Rattus norvegicus. The experiment can be described thus: In vitro anti-oxytocic activity on isolated estrogen treated rat uteri without Mg+2. In kind it is functional. As to conditions: read-out: pA2 (converted). In a few lines:
as §1

For experiment [4], the species on record is Rattus norvegicus. The experiment can be described thus: Compound was tested for its antidiuretic activity. The format is functional, Urine.
In experiment [5] the test system is Rattus norvegicus. Briefly: Dose that reduces the response seen with 2x units of agonist to equal the response seen with 1x unit of agonist administered before antagonist. The format is functional. In outline: as §2
Experiment [6] in a line: Ratio of antidiuretic to vasopressor agonistic activity. The format is functional, Urine. In a few lines:
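Quotient of antidiuretic to vasopressor agonist potency. Each potency was measured by intravenous injection against the USP posterior pituitary standard: antidiuresis in ethanol-anesthetized, water-loaded rats, and pressor response in phenoxybenzamine-treated, urethane-anesthetized rats.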

Experiment [7] is filed under the species Rattus norvegicus. Briefly: Binding affinity was determined. As to conditions: read-out: pA2 (converted). The format is functional, organism-based.
Experiment [8] is filed under the species Rattus norvegicus. Briefly: In vitro anti-oxytocic activity on isolated estrogen treated rat uteri with Mg+2. In kind it is functional. As to conditions: read-out: pA2 (converted). In a few lines:
as §1

Experiment [9] is filed under the species Rattus norvegicus. The experiment can be described thus: In vitro anti-oxytocic activity on isolated estrogen treated rat uteri without Mg+2; Agonist. In kind it is functional. In a few lines: as §1
The species named for experiment [10] is Rattus norvegicus. The experiment can be described thus: In vitro anti-oxytocic activity on isolated estrogen treated rat uteri with 0.5 mM Mg+2; Agonist. The format is functional. In a few lines: as §1
For experiment [11], the species on record is Rattus norvegicus. The experiment can be described thus: In vitro oxytocic activity on isolated estrogen treated rat uteri with 0.5 mM Mg+2.

As to `COc1ccc(C[C@@H]2NC(=O)CCSSC[C@@H](C(=O)N3CCC[C@H]3C(=O)N[C@H](CCCN=C(N)N)C(=O)NCC(N)=O)NC(=O)[C@H](CC(N)=O)NC(=O)[C@H](CCC(N)=O)NC(=O)[C@H](Cc3ccccc3)NC2=O)cc1` [listing 1 of 2 here], the values for the Kb in the experiment listed under Rattus norvegicus [1], in the experiment listed under Rattus norvegicus [2] and in the experiment filed under Rattus norvegicus [3] were 39.8 nM, 107 nM and 11.7 nM, respectively.

As for `COc1ccc(C[C@@H]2NC(=O)CCSSC[C@@H](C(=O)N3CCC[C@H]3C(=O)N[C@H](CCCN=C(N)N)C(=O)NCC(N)=O)NC(=O)[C@H](CC(N)=O)NC(=O)[C@H](CCC(N)=O)NC(=O)[C@H](Cc3ccccc3)NC2=O)cc1` [listing 2 of 2 here], the Activity in the experiment listed under Rattus norvegicus [4] is 236 units/mg. For the same compound, the ED in the experiment on Rattus norvegicus [5] is 9.8 nM/kg.

On to `COc1ccc(C[C@@H]2NC(=O)CCSSC[C@@H](C(=O)N3CCC[C@H]3C(=O)N[C@@H](CCCN=C(N)N)C(=O)NCC(N)=O)NC(=O)[C@H](CC(N)=O)NC(=O)[C@H](CCC(N)=O)NC(=O)[C@H](Cc3ccccc3)NC2=O)cc1`, for which the Ratio in [6] was 202. The compound also displayed an Activity in the experiment listed under Rattus norvegicus [4] of 830 units/mg.

Turning to `CCOc1ccc(C[C@@H]2NC(=O)CCSSC[C@@H](C(=O)N3CCC[C@H]3C(=O)N[C@H](CCCN=C(N)N)C(=O)NCC(N)=O)NC(=O)[C@H](CC(N)=O)NC(=O)[C@H](CCC(N)=O)NC(=O)[C@H](Cc3ccccc3)NC2=O)cc1` [listing 1 of 2 here], the Kb was 89.1 nM in the experiment filed under Rattus norvegicus [1], 52.5 nM in the experiment filed under Rattus norvegicus [3] and 129 nM in the experiment filed under Rattus norvegicus [7].

In turn, `CCOc1ccc(C[C@@H]2NC(=O)CCSSC[C@@H](C(=O)N3CCC[C@H]3C(=O)N[C@H](CCCN=C(N)N)C(=O)NCC(N)=O)NC(=O)[C@H](CC(N)=O)NC(=O)[C@H](CCC(N)=O)NC(=O)[C@H](Cc3ccccc3)NC2=O)cc1` [listing 2 of 2 here] displayed an Activity in the experiment listed under Rattus norvegicus [4] of 30 units/mg. The compound further registered an ED with Rattus norvegicus [5] of 8.8 nM/kg.

Take `COc1ccc(C[C@@H]2NC(=O)CCSSC[C@@H](C(=O)N3CCC[C@H]3C(=O)N[C@H](CCCN=C(N)N)C(=O)NCC(N)=O)NC(=O)[C@H](CC(N)=O)NC(=O)[C@H](C(C)C)NC(=O)[C@H](Cc3ccccc3)NC2=O)cc1` [listing 1 of 2 here]: the Kb in the experiment filed under Rattus norvegicus [1] is 9.55 nM; in the experiment filed under Rattus norvegicus [3] it was 17 nM; in the experiment filed under Rattus norvegicus [8], 9.55 nM; in the experiment listed under Rattus norvegicus [7], 97.7 nM.

Turning to `COc1ccc(C[C@@H]2NC(=O)CCSSC[C@@H](C(=O)N3CCC[C@H]3C(=O)N[C@H](CCCN=C(N)N)C(=O)NCC(N)=O)NC(=O)[C@H](CC(N)=O)NC(=O)[C@H](C(C)C)NC(=O)[C@H](Cc3ccccc3)NC2=O)cc1` [listing 2 of 2 here], the Activity in the experiment listed under Rattus norvegicus [4] stood at 1740 units/mg. This compound also returned an ED in the experiment with Rattus norvegicus [5] of 8.4 nM/kg.

As for `CCOc1ccc(C[C@@H]2NC(=O)CCSSC[C@@H](C(=O)N3CCC[C@H]3C(=O)N[C@@H](CCCN=C(N)N)C(=O)NCC(N)=O)NC(=O)[C@H](CC(N)=O)NC(=O)[C@H](CCC(N)=O)NC(=O)[C@H](Cc3ccccc3)NC2=O)cc1` [listing 1 of 2 here], the Kb in the experiment filed under Rattus norvegicus [1] was 39.8 nM; in the experiment listed under Rattus norvegicus [3], 42.7 nM; in the experiment listed under Rattus norvegicus [7] it was 126 nM.

Compound `CCOc1ccc(C[C@@H]2NC(=O)CCSSC[C@@H](C(=O)N3CCC[C@H]3C(=O)N[C@@H](CCCN=C(N)N)C(=O)NCC(N)=O)NC(=O)[C@H](CC(N)=O)NC(=O)[C@H](CCC(N)=O)NC(=O)[C@H](Cc3ccccc3)NC2=O)cc1` [listing 2 of 2 here] showed an Activity in the experiment filed under Rattus norvegicus [4] of 242 units/mg. This compound also displayed an ED in the experiment on Rattus norvegicus [5] of 11 nM/kg.

Take `CCOc1ccc(C[C@@H]2NC(=O)CCSSC[C@@H](C(=O)N3CCC[C@H]3C(=O)N[C@H](CCCN=C(N)N)C(=O)NCC(N)=O)NC(=O)[C@H](CC(N)=O)NC(=O)[C@H](C(C)C)NC(=O)[C@H](Cc3ccccc3)NC2=O)cc1` [listing 1 of 2 here]: the figures for the Kb in the experiment filed under Rattus norvegicus [1], in the experiment listed under Rattus norvegicus [3] and in the experiment listed under Rattus norvegicus [7] were 22.9 nM, 28.2 nM and 85.1 nM, respectively.

For the compound `CCOc1ccc(C[C@@H]2NC(=O)CCSSC[C@@H](C(=O)N3CCC[C@H]3C(=O)N[C@H](CCCN=C(N)N)C(=O)NCC(N)=O)NC(=O)[C@H](CC(N)=O)NC(=O)[C@H](C(C)C)NC(=O)[C@H](Cc3ccccc3)NC2=O)cc1` [listing 2 of 2 here], in the experiment filed under Rattus norvegicus [4], the Activity was determined as 132 units/mg. Moreover, the ED in the experiment on Rattus norvegicus [5] was 6.3 nM/kg.

For `CCOc1ccc(C[C@@H]2NC(=O)CCSSC[C@@H](C(=O)N3CCC[C@H]3C(=O)N[C@@H](CCCN=C(N)N)C(=O)NCC(N)=O)NC(=O)[C@H](CC(N)=O)NC(=O)[C@H](C(C)C)NC(=O)[C@H](Cc3ccccc3)NC2=O)cc1` [listing 1 of 2 here], the Kb in the experiment listed under Rattus norvegicus [1] is 22.9 nM; in the experiment filed under Rattus norvegicus [3] it was 12.6 nM; in the experiment listed under Rattus norvegicus [7], 28.8 nM.

For `CCOc1ccc(C[C@@H]2NC(=O)CCSSC[C@@H](C(=O)N3CCC[C@H]3C(=O)N[C@@H](CCCN=C(N)N)C(=O)NCC(N)=O)NC(=O)[C@H](CC(N)=O)NC(=O)[C@H](C(C)C)NC(=O)[C@H](Cc3ccccc3)NC2=O)cc1` [listing 2 of 2 here], the Activity in the experiment filed under Rattus norvegicus [4] is 187 units/mg. Moreover, the ED in the experiment on Rattus norvegicus [5] is 1.9 nM/kg.

As to `COc1ccc(C[C@@H]2NC(=O)CCSSC[C@@H](C(=O)N3CCC[C@H]3C(=O)N[C@@H](CCCN=C(N)N)C(=O)NCC(N)=O)NC(=O)[C@H](CC(N)=O)NC(=O)[C@H](C(C)C)NC(=O)[C@H](Cc3ccccc3)NC2=O)cc1` [listing 1 of 2 here], the Kb in the experiment listed under Rattus norvegicus [1] was 19.5 nM; in the experiment listed under Rattus norvegicus [3], 11.7 nM; in the experiment filed under Rattus norvegicus [7] it was 55 nM.

In turn, `COc1ccc(C[C@@H]2NC(=O)CCSSC[C@@H](C(=O)N3CCC[C@H]3C(=O)N[C@@H](CCCN=C(N)N)C(=O)NCC(N)=O)NC(=O)[C@H](CC(N)=O)NC(=O)[C@H](C(C)C)NC(=O)[C@H](Cc3ccccc3)NC2=O)cc1` [listing 2 of 2 here] yielded an Activity in the experiment filed under Rattus norvegicus [4] of 789 units/mg. This compound displayed an ED with Rattus norvegicus [5] of 3.7 nM/kg.

Regarding `CC(C)[C@@H]1NC(=O)[C@H](Cc2ccccc2)NC(=O)[C@H](Cc2ccc(O)cc2)NC(=O)CCSSC[C@@H](C(=O)N2CCC[C@H]2C(=O)N[C@@H](CCCN=C(N)N)C(=O)NCC(N)=O)NC(=O)[C@H](CC(N)=O)NC1=O` (HELM PEPTIDE1{[O=C(CCS[*:3])[*:2]].Y.F.V.N.C.P.R.G.[am]}$PEPTIDE1,PEPTIDE1,1:R3-6:R3$$$V2.0), the Ratio in experiment [6] is 225. Moreover, the results for the agonist potency in the experiment filed under Rattus norvegicus [9] and in the experiment filed under Rattus norvegicus [10] were 31 units/mg and 26 units/mg, respectively. This compound registered an Activity in the experiment filed under Rattus norvegicus [4] of 1150 units/mg.

For `CC(C)[C@@H]1NC(=O)[C@H](Cc2ccccc2)NC(=O)[C@H](Cc2ccc(O)cc2)NC(=O)CCSSC[C@@H](C(=O)N2CCC[C@H]2C(=O)N[C@H](CCCNC(=N)N)C(=O)NCC(N)=O)NC(=O)[C@H](CC(N)=O)NC1=O` (HELM PEPTIDE1{[O=C(CCS[*:3])[*:2]].Y.F.V.N.C.P.[dR].G.[am]}$PEPTIDE1,PEPTIDE1,1:R3-6:R3$$$V2.0), the agonist potency worked out at 8 units/mg in the experiment listed under Rattus norvegicus [9] and 3 units/mg in the experiment listed under Rattus norvegicus [10]. Moreover, the Activity in the experiment listed under Rattus norvegicus [4] is 1230 units/mg. The ED with Rattus norvegicus [5] was 7.2 nM/kg.

Take `N=C(N)NCCC[C@@H](NC(=O)[C@@H]1CCCN1C(=O)[C@@H]1CSSCCC(=O)N[C@@H](Cc2ccc(O)cc2)C(=O)N[C@@H](Cc2ccccc2)C(=O)N[C@@H](CCC(N)=O)C(=O)N[C@@H](CC(N)=O)C(=O)N1)C(=O)NCC(N)=O` (stereo in doubt; form 1) [DESMOPRESSIN]: the Ratio in experiment [6] turned out to be 5. Besides, the agonist potency in the experiment listed under Rattus norvegicus [11] is 167 units/mg; in the experiment filed under Rattus norvegicus [9] it was 54 units/mg. This compound also had an Activity in the experiment listed under Rattus norvegicus [4] of 1740 units/mg.

On to `N=C(N)NCCC[C@@H](NC(=O)[C@@H]1CCCN1C(=O)[C@@H]1CSSCCC(=O)N[C@@H](Cc2ccc(O)cc2)C(=O)N[C@@H](Cc2ccccc2)C(=O)N[C@@H](CCC(N)=O)C(=O)N[C@@H](CC(N)=O)C(=O)N1)C(=O)NCC(N)=O` (stereo in doubt; form 2) [DESMOPRESSIN], for which the Ratio in experiment [6] was 3037. Further, the results for the agonist potency in the experiment filed under Rattus norvegicus [9] and in the experiment listed under Rattus norvegicus [10] were 1.5 units/mg and 2.9 units/mg, respectively. The Activity in the experiment filed under Rattus norvegicus [4] was 1200 units/mg.
